Data reported in ChEMBL document CHEMBL3124842, “Design, synthesis and evaluation of the antidepressant and anticonvulsant activities of triazole-containing quinolinones” (Eur J Med Chem, 2014).
The source made the active and inactive calls. The rule behind the calls is not given here.

How the values were obtained:
[1] = test system: Mus musculus; test: Antidepressant activity in KunMing mouse assessed as immobility time at 50 mg/kg, ip by forced swimming test; type: functional; settings: route intraperitoneal
Summary of the method: (§1)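 Compounds in DMSO given i.p. to mice, n = 8 per group. Dose was 50 mg/kg, or 10, 25 and 50 mg/kg in the dose-response study. After 30 min each mouse was placed in a water-filled cylinder (water 18 cm deep, 23–25 °C). Immobility (upright floating, only slight movements) was timed over the last 4 min of 6 min. %DID = (A − B)/A × 100, where A is control immobility and B is test immobility. Mean ± SEM; ANOVA with Dunnett's test versus control.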

[2] = test system: Mus musculus; test: Antidepressant activity in KunMing mouse assessed as decrease in immobility time at 50 mg/kg, ip by forced swimming test relative to control; type: functional; set-up: scale not given: the % may be the effect or the level left; settings: route intraperitoneal; summary of the method: as §1
[3] = test system: Mus musculus; test: Neurotoxicity in KunMing mouse at 50 mg/kg, ip; type: toxicity, organism-based; set-up: dose 50 mg/kg, route intraperitoneal; settings: in vivo
[4] = test system: Mus musculus; test: Neurotoxicity in ip dosed KunMing mouse assessed as motor impairment after 4 hrs by rotarod test; type: toxicity, organism-based; settings: in vivo
Summary of the method: (§2)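 Mice were trained on a 3.2 cm diameter rotarod turning at 10 rpm, then given compounds in DMSO i.p. at 30, 100 or 300 mg/kg. Neurotoxicity = failure to stay on the rod for at least 1 min in each trial, checked at 0.5 and 4 h. Value is the minimal dose toxic in half or more of the mice.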

[5] = test system: Mus musculus; test: Neurotoxicity in ip dosed KunMing mouse assessed as motor impairment after 0.5 hrs by rotarod test; type: toxicity, organism-based; settings: in vivo; summary of the method: as §2
[6] = test system: Mus musculus; test: Anticonvulsant activity in KunMing mouse assessed as protection against maximal electroshock-induced seizures at 100 mg/kg, ip after 0.5 hrs relative to control; type: functional; settings: route intraperitoneal
Summary of the method: (§3)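 Mice (22 ± 2 g) given compounds in DMSO i.p. at 30, 100 and 300 mg/kg; seizures elicited by electroshock via ear stimulation. Protection = abolition of hind limb tonic extension, read at 0.5 and 4 h after injection. Value is the minimal dose active in half or more of the mice; 300 mg/kg was the top dose.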

[7] = test system: Mus musculus; test: Anticonvulsant activity in ip dosed KunMing mouse assessed as protection against maximal electroshock-induced seizures after 4 hrs; type: functional; settings: read-out: MED; summary of the method: as §3
[8] = test system: Mus musculus; test: Anticonvulsant activity in ip dosed KunMing mouse assessed as protection against maximal electroshock-induced seizures after 0.5 hrs; type: functional; settings: read-out: MED; summary of the method: as §3
[9] = test system: Mus musculus; test: Neurotoxicity in KunMing mouse assessed as motor impairment at 300 mg/kg, ip after 4 hrs by rotarod test; type: toxicity, organism-based; set-up: dose 300 mg/kg, route intraperitoneal; settings: in vivo; summary of the method: as §2
[10] = test system: Mus musculus; test: Neurotoxicity in KunMing mouse assessed as motor impairment at 300 mg/kg, ip after 0.5 hrs by rotarod test; type: toxicity, organism-based; set-up: dose 300 mg/kg, route intraperitoneal; settings: in vivo; summary of the method: as §2
[11] = test system: Mus musculus; test: Anticonvulsant activity in KunMing mouse assessed as protection against maximal electroshock-induced seizures at 300 mg/kg, ip after 4 hrs; type: functional, organism-based; set-up: dose 300 mg/kg; summary of the method: as §3
[12] = test system: Mus musculus; test: Anticonvulsant activity in KunMing mouse assessed as protection against maximal electroshock-induced seizures at 300 mg/kg, ip after 0.5 hrs; type: functional, organism-based; set-up: dose 300 mg/kg; summary of the method: as §3
[13] = test system: Mus musculus; test: Toxicity in KunMing mouse assessed as effect on grooming at 50 mg/kg, ip by open-field test; type: organism-based; set-up: dose 50 mg/kg, route intraperitoneal; settings: in vivo
Summary of the method: (§4)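 Mice (22 ± 2 g) given 50 mg/kg i.p. in DMSO; tested 30 min later in an open field, placed at the centre. Counts were taken of locomotion (line crossings), rearing (standing on hind legs) and grooming. Mean ± SEM; ANOVA with Bonferroni's test versus control.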

[14] = test system: Mus musculus; test: Toxicity in KunMing mouse assessed as effect on rearing at 50 mg/kg, ip by open-field test; type: organism-based; set-up: dose 50 mg/kg, route intraperitoneal; settings: in vivo; summary of the method: as §4
[15] = test system: Mus musculus; test: Toxicity in KunMing mouse assessed as effect on locomotion at 50 mg/kg, ip by open-field test; type: organism-based; set-up: dose 50 mg/kg, route intraperitoneal; settings: in vivo; summary of the method: as §4
[16] = test system: Mus musculus; test: Antidepressant activity in KunMing mouse assessed as decrease in immobility time at 25 to 50 mg/kg, ip by forced swimming test; type: functional, organism-based; summary of the method: as §1
[17] = test system: Mus musculus; test: Antidepressant activity in KunMing mouse assessed as decrease in immobility time at 10 mg/kg, ip by forced swimming test; type: functional, organism-based; set-up: dose 10 mg/kg; summary of the method: as §1
[18] = test system: Mus musculus; test: Antidepressant activity in ip dosed KunMing mouse assessed as decrease in immobility time by forced swimming test; type: functional, organism-based; summary of the method: as §1
[19] = test system: Mus musculus; test: Antidepressant activity in KunMing mouse at 50 mg/kg, ip by tail suspension test; type: functional, organism-based; set-up: dose 50 mg/kg
Summary of the method: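 Male KunMing mice (22 ± 2 g, n = 8 per group), dosed i.p. at 50 mg/kg from a dimethylsulfoxide solution. Each mouse was hung by the tail above the floor with adhesive tape about 1-2 cm from the tail tip. Immobility, meaning completely motionless and hanging passively, was timed over the last 6 min of a 7 min session. Read-out was mean ± SEM, compared with control by ANOVA followed by Dunnett's test.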

## CCCCCCN1C(=O)CCc2cc(-n3cnnc3)ccc21
[1]
  Time: 98.5 s
[2]
  Activity: 24.5%
[3]
  Activity: Non-toxic
[4]
  MTC: 300 mg/kg
[5]
  MTC: 300 mg/kg
[6]
  Activity: 100%
[7]
  minimal effective dose: 300 mg/kg
[8]
  minimal effective dose: 100 mg/kg

## O=C1CCc2cc(-n3cnnc3)ccc2N1Cc1cccc(F)c1
[1]
  Time: 43 s
[2]
  Activity: 67%
[9]
  Activity: Non-toxic
[10]
  Activity: Non-toxic
[11]
  Activity: inactive
[12]
  Activity: inactive
[3]
  Activity: Non-toxic

## O=C1CCc2cc(-n3cnnc3)ccc2N1Cc1cccc(Cl)c1
[1]
  Time: 53.4 s
[2]
  Activity: 59.1%
[9]
  Activity: Non-toxic
[10]
  Activity: Non-toxic
[12]
  Activity: inactive
[3]
  Activity: Non-toxic
[7]
  minimal effective dose: 300 mg/kg

## O=C1CCc2cc(-n3cnnc3)ccc2N1Cc1c(Cl)cccc1Cl
[1]
  Time: 111 s
[2]
  Activity: 15.7%
[9]
  Activity: Non-toxic
[10]
  Activity: Non-toxic
[11]
  Activity: inactive
[12]
  Activity: inactive
[3]
  Activity: Non-toxic

## COc1ccc(CN2C(=O)CCc3cc(-n4cnnc4)ccc32)cc1
[1]
  Time: 121.6 s
[2]
  Activity: 6.8%
[9]
  Activity: Non-toxic
[10]
  Activity: Non-toxic
[11]
  Activity: inactive
[12]
  Activity: inactive
[3]
  Activity: Non-toxic

## CCCCCCCCCCN1C(=O)CCc2cc(-n3cnnc3)ccc21
[1]
  Time: 101 s
[2]
  Activity: 22.6%
[9]
  Activity: Non-toxic
[10]
  Activity: Non-toxic
[11]
  Activity: inactive
[12]
  Activity: inactive
[3]
  Activity: Non-toxic

## O=C1CCc2cc(-n3cnnc3)ccc2N1Cc1ccccc1Cl
[1]
  Time: 77.8 s
[2]
  Activity: 40.4%
[9]
  Activity: Non-toxic
[10]
  Activity: Non-toxic
[12]
  Activity: inactive
[3]
  Activity: Non-toxic
[7]
  minimal effective dose: 300 mg/kg

## O=C1CCc2cc(-n3cnnc3)ccc2N1Cc1ccc(Cl)cc1
[1]
  Time: 36.1 s
[2]
  Activity: 72.3%
[9]
  Activity: Non-toxic
[10]
  Activity: Non-toxic
[11]
  Activity: inactive
[12]
  Activity: inactive
[3]
  Activity: Non-toxic

## O=C1CCc2cc(-n3cnnc3)ccc2N1Cc1ccccc1
[1]
  Time: 68.1 s
[2]
  Activity: 47.8%
[9]
  Activity: Non-toxic
[10]
  Activity: Non-toxic
[11]
  Activity: inactive
[12]
  Activity: inactive
[3]
  Activity: Non-toxic

## O=C1CCc2cc(-n3cnnc3)ccc2N1Cc1ccc(Cl)cc1Cl
[1]
  Time: 105.8 s
[2]
  Activity: 18.9%
[9]
  Activity: Non-toxic
[10]
  Activity: Non-toxic
[3]
  Activity: Non-toxic
[7]
  minimal effective dose: 300 mg/kg
[8]
  minimal effective dose: 300 mg/kg

## O=C1CCc2cc(-n3cnnc3)ccc2N1Cc1ccccc1F
[1]
  Time: 35.6 s
[2]
  Activity: 72.7%
[9]
  Activity: Non-toxic
[10]
  Activity: Non-toxic
[12]
  Activity: inactive
[3]
  Activity: Non-toxic
[7]
  minimal effective dose: 300 mg/kg
[13]
  Activity: Non-toxic
[14]
  Activity: Non-toxic
[15]
  Activity: Non-toxic
[16]
  Activity: Active
[17]
  Activity: inactive
[18]
  Activity: Dose-dependent effect
[19]
  Activity: Active

## O=C1CCc2cc(-n3cnnc3)ccc2N1Cc1ccc(F)cc1
[1]
  Time: 71.1 s
[2]
  Activity: 45.5%
[9]
  Activity: Non-toxic
[10]
  Activity: Non-toxic
[12]
  Activity: inactive
[3]
  Activity: Non-toxic
[7]
  minimal effective dose: 300 mg/kg

## CCCN1C(=O)CCc2cc(-n3cnnc3)ccc21
[1]
  Time: 123.6 s
[2]
  Activity: 5.3%
[10]
  Activity: Non-toxic
[11]
  Activity: inactive
[12]
  Activity: inactive
[3]
  Activity: Non-toxic
[4]
  MTC: 300 mg/kg

## CCCCN1C(=O)CCc2cc(-n3cnnc3)ccc21
[1]
  Time: 70 s
[2]
  Activity: 46.4%
[10]
  Activity: Non-toxic
[11]
  Activity: inactive
[12]
  Activity: inactive
[3]
  Activity: Non-toxic
[4]
  MTC: 300 mg/kg

## CCCCCN1C(=O)CCc2cc(-n3cnnc3)ccc21
[1]
  Time: 129.8 s
[2]
  Activity: 0.5%
[11]
  Activity: inactive
[3]
  Activity: Non-toxic
[4]
  MTC: 300 mg/kg
[5]
  MTC: 300 mg/kg
[6]
  Activity: 100%
[8]
  minimal effective dose: 100 mg/kg

## CCCC(CCC)C(=O)[O-].[Na+] [VALPROATE SODIUM]
[9]
  Activity: Non-toxic
[10]
  Activity: Non-toxic
[11]
  Activity: inactive
[8]
  minimal effective dose: 300 mg/kg

## CNCCC(Oc1ccc(C(F)(F)F)cc1)c1ccccc1 (stereo not drawn) [FLUOXETINE]
[1]
  Time: 65.9 s
[2]
  Activity: 49.5%
[19]
  Activity: Active

## O=C1NC(=O)C(c2ccccc2)(c2ccccc2)N1 [PHENYTOIN]
[4]
  MTC: 100 mg/kg
[5]
  MTC: 100 mg/kg
[7]
  minimal effective dose: 100 mg/kg
[8]
  minimal effective dose: 30 mg/kg

## CCCCCCCN1C(=O)CCc2cc(-n3cnnc3)ccc21
[1]
  Time: 77.9 s
[2]
  Activity: 40.3%
[11]
  Activity: inactive
[3]
  Activity: Non-toxic
[4]
  MTC: 300 mg/kg
[5]
  MTC: 300 mg/kg
[8]
  minimal effective dose: 300 mg/kg

## CCCCCCCCN1C(=O)CCc2cc(-n3cnnc3)ccc21
[1]
  Time: 83.3 s
[2]
  Activity: 35.8%
[10]
  Activity: Non-toxic
[3]
  Activity: Non-toxic
[4]
  MTC: 300 mg/kg
[7]
  minimal effective dose: 300 mg/kg
[8]
  minimal effective dose: 300 mg/kg

## Cc1ccc(CN2C(=O)CCc3cc(-n4cnnc4)ccc32)cc1
[1]
  Time: 78.8 s
[2]
  Activity: 39.6%
[9]
  Activity: Non-toxic
[10]
  Activity: Non-toxic
[11]
  Activity: inactive
[12]
  Activity: inactive
[3]
  Activity: Non-toxic

## O=C1CCc2cc(-n3cnnc3)ccc2N1Cc1cccc(C(F)(F)F)c1
[1]
  Time: 93.3 s
[2]
  Activity: 37.2%
[9]
  Activity: Non-toxic
[10]
  Activity: Non-toxic
[3]
  Activity: Non-toxic
[7]
  minimal effective dose: 300 mg/kg
[8]
  minimal effective dose: 300 mg/kg
